Screens (PubChem)
Compounds with a hit are over-represented: about 2.2% of the library has one in this group of screens.
FXN GAA850 act – activators of GAA850 frataxin (FXN) promoter. 360,000 tested, 0.56% active. AID 540364. activation, % at 6 µM. HEK293 lucGAA850 FXN promoter luciferase reporter, 24 h; percent of 10 µM SAHA response;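 active = activation above the average of all compounds screened plus 3 SD, cutoff fixed separately per campaign, cut at about 7.5% in these data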;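 note: 0% = DMSO wells and 100% = 10 µM SAHA wells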
NR2E3 ag-1 – activates human NR2E3 receptor; Q9Y5X4; 360,000 tested, 0.35% active; inhibition of corepressor binding, % at 3.98 µM; CHO-S Gal4-NCOR/VP16-NR2E3 two-hybrid, luciferase;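 active = inhibition above the mean of all tested compounds plus 3 SD, cut at about 70% in these data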;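 note: 0% = DMSO with NR2E3 transfected cells and 100% = cells lacking NR2E3 construct; higher means lower luciferase signal from less NR2E3 corepressor binding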
Target sequence (Q9Y5X4 whole entry, looked up, the tested form may be a part): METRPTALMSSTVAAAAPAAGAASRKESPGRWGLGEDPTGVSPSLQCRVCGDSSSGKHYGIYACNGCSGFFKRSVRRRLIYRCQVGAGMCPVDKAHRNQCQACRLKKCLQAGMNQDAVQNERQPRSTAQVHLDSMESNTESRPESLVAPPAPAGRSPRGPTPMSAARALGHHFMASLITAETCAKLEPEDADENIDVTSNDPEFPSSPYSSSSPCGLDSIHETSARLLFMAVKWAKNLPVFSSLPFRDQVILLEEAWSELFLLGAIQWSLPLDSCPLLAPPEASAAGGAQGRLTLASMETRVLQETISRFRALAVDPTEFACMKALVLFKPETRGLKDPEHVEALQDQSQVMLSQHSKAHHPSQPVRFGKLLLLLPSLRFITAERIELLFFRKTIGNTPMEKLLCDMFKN
GalR3 antagonist – antagonists of human GalR3; O60755; HEK293 GalR3-CNG cAMP membrane potential fluorescence; galR3 body fused to GalR1 C-terminus; inhibition, % at 3 µM; 360,000 tested, 0.44% active;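 active = inhibition above the screen-wide average plus 3 SD, cut at about 13% in these data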;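 note: forskolin and galanin both at EC90 stimulate the cells; cAMP rise reported by CNG channel membrane potential dye signal; 0% = forskolin plus galanin with DMSO and 100% = forskolin alone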
Target sequence (O60755 1-299 limits assumed): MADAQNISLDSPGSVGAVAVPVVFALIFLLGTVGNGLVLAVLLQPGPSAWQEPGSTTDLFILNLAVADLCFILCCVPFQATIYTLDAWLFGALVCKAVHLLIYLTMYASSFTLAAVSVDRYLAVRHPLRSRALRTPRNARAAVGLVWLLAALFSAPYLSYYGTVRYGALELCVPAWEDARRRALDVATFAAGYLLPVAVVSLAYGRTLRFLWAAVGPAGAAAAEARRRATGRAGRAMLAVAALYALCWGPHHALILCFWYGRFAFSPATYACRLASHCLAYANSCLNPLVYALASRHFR
HIV Env fusion – inhibitors of HIV Env-mediated cell fusion; HeLa-JRFL Env/CEM21 cell fusion, luciferase; inhibition, % at 12.3 µM; 360,000 tested, 1.1% active; AID 651610;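 active = mean replicate inhibition score of at least 50 and every replicate individually at or above 50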;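 note: 0% = plate neutral controls and 100% = maraviroc near 300 nM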
V-ATPase pHluor – regulators of yeast V-ATPase proton transport | S. cerevisiae, pHLuorin cytosolic pH fluorescence | response, % at 10 µM | 350,000 tested, 0.37% active; in the data active = response mostly above about 7.3%, no sharp cut-off; inactive = mostly below about 5.4%; note: actives read high
NR2E3 ag-2 – activates human photoreceptor nuclear receptor NR2E3 | 320,000 tested, 0.12% active | inhibition of corepressor binding, % at 4.78 µM | GST-NR2E3/biotin-RetCOR TR-FRET, 1536-well | AID 2300;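 active = percent inhibition above the cutoff of mean plus 3 SD of all tested compounds, set per screening campaign, cut at about 20% in these data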;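 note: 0% = DMSO wells and 100% = biotin wells as full block of FRET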
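Format: 1536-well format; test system: GST-NR2E3 and biotin-RetCOR proteins; read-out basis: percent inhibition of TR-FRET ratio; timing: 5 h incubation at 4 °C; detection: time-resolved FRET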
GalR3 conf – confirmation of human galanin receptor 3 antagonists; inhibition, % at 3 µM; HEK293 GalR3 CNG cAMP biosensor, membrane potential fluorescence; galR3 fused to GalR1 carboxy tail; challenged with forskolin and galanin at EC90; 1,600 tested, 59% active; shares compounds with GalR3 antagonist;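 active = inhibition above the primary screen's cutoff, the mean inhibition of all screened compounds plus 3 SD, cut at about 13% in these data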;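 note: 0% = forskolin plus galanin and 100% = forskolin alone with DMSO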
CNG parental – parental cell agonism counter-screen for GalR3 antagonists; shares compounds with GalR3 antagonist; activation, % at 3 µM; 1,600 tested, 10% active; HEK293-CNG parental cells, cAMP membrane potential fluorescence; normalised: DMSO wells 0%, forskolin wells 100%; in the data active = activation above about 1.3%
The depositor's hits bear a star; . = no result given; [ ] = remark or other dose.

SMILES | FXN GAA850 act | NR2E3 ag-1 | GalR3 antagonist | HIV Env fusion | V-ATPase pHluor | NR2E3 ag-2 | GalR3 conf | CNG parental
COc1ccc(C(c2c(C)n(C)n(-c3ccccc3)c2=O)c2c(C)n(C)n(-c3ccccc3)c2=O)cc1OC | -2 | -19 | -9 | 3 | 1 | 0 | . | .
C[C@@H]1CN([C@@H](C)CO)C(=O)c2cccc(NC(=O)Nc3ccc4c(c3)OCO4)c2O[C@H]1CN(C)Cc1ccccc1 | . | . | . | 2[16.7 µM] | . | . | . | .
CC(C)(C)C1=C(C#N)C(c2cc3c(cc2Br)OCO3)C(C#N)=C(N)O1 (stereo not given) | 6 | 8 | . | . | 3 | 4 | -3 | 0
O=C(C[C@H]1CC[C@H](NC(=O)c2ccccc2)[C@@H](CO)O1)NCc1ccc(Oc2ccccc2)cc1 | . | . | . | 23[16.7 µM] | . | . | . | .
CC(=O)Nc1ccc(OCC(=O)Nc2ccc(Cl)c(S(=O)(=O)N3CCOCC3)c2)cc1 | -5 | -9 | 31* | 27 | . | . | 92* | -1
CC1CC(C)(C)N2C(=O)C3(Nc4ccccc4S3)c3cccc1c32 (stereo not given) | -2 | -7 | . | . | 2 | 3 | . | .
NC(=O)[C@@H]1[C@H]2C(=O)O[C@H](c3ccccc3)[C@H](c3ccccc3)N2[C@H](c2ccc(O)cc2)[C@@]12C(=O)Nc1ccccc12 | . | . | . | -6[16.7 µM] | . | . | . | .
COc1cccc(NC(=O)N[C@@H]2CC[C@@H](CC(=O)N3CCCCC3)O[C@@H]2CO)c1 | . | . | . | -1[16.7 µM] | . | . | . | .
COc1cc(/C=N/S(=O)(=O)c2ccccc2)cc(OC)c1O | 4 | -18 | 15* | 4 | -1 | -7 | -1 | 0
CCN1CCN(CCNC(=O)C2CCCN(Cc3nc(-c4cccc(Cl)c4)oc3C)C2)CC1 (stereo not given) | 0 | -26 | 0 | 17 | -2 | -2 | . | .
Cc1ccc(-c2sc(C(=O)NN)c(C)c2C#N)cc1 | 0 | 1 | 27* | -3 | 0 | 8 | 25* | 0
COc1ccc(OCc2cccc(C(=O)Nc3ccc(CN4CCCCC4)cc3)c2)cc1 | 5 | -192 | 13* | -9 | 0 | 0 | 35* | 2.0*
O=C(Nc1ccccc1)/C(=C/c1ccc(O)cc1)NC(=O)c1ccco1 | 0 | -13 | 15* | -6 | 1 | 5 | -1 | 0
CC(OC(=O)Cc1n[nH]c(=O)c2ccccc12)C(=O)Nc1ccccc1[N+](=O)[O-] (stereo not given) | 3 | 7 | -2 | . | -3 | 0 | . | .
C[C@@H]1CCCCO[C@@H](CN(C)C(=O)Cc2ccccc2)[C@@H](C)CN([C@@H](C)CO)C(=O)c2cc(NC(=O)Nc3ccc(F)cc3)ccc2O1 | . | . | . | -9[16.7 µM] | . | . | . | .
CC(C)NC(=O)N(C)C[C@H]1OCCCC[C@H](C)Oc2ccc(NC(=O)Nc3ccc(F)cc3)cc2C(=O)N([C@H](C)CO)C[C@@H]1C | . | . | . | 21[16.7 µM] | . | . | . | .
N#CC(C#N)=C(Nc1ccc(F)cc1)SCc1cccc(Br)c1 | -8 | 94* | 92* | 65* | 2 | 2 | 100* | 0
CCCC(=O)Nc1nc(-c2ccc3c(c2)OCCO3)cs1 | 3 | -92 | -2 | -73 | 0 | -3 | . | .
CCOc1cc(CNCC2CCCN2CC)cc(Cl)c1OC (stereo not given) | 1 | 3 | 15* | -11 | -1 | 4 | 3 | 1
COc1ccc(CN(C)C[C@@H]2OCCCC[C@H](C)Oc3ccc(N(C)C)cc3C(=O)N([C@H](C)CO)C[C@@H]2C)cc1 | . | . | . | 4[16.7 µM] | . | . | . | .
Cc1ccsc1C1C(C#N)=C(N)Oc2n[nH]c(C)c21 (stereo not given) | 0 | 1 | 30* | -13 | 0 | 1 | -1 | 0
C[C@@H](NC(=O)C[C@@H]1CC[C@H]2[C@@H](COC[C@H](O)CN2Cc2cc(F)ccc2F)O1)c1ccccc1 | . | . | . | 13[16.7 µM] | . | . | . | .
O=C(N/N=C/c1cc(Cl)ccc1O)C(=O)Nc1ccccc1OC(F)(F)C(F)F | -5 | -4 | 22* | -11 | 2 | 1 | 66* | -1
C[C@H](CO)N1C[C@H](C)[C@H](CN(C)C(=O)CN(C)C)Oc2cc(C3=CCCC3)ccc2S1(=O)=O | . | . | . | 3[16.7 µM] | . | . | . | .
Cc1ccc(/C=C/C(=O)Nc2ccccc2C(N)=O)cc1 | 4 | -171 | . | -176 | -7 | 2 | 4 | 0
SMILES | FXN GAA850 act | NR2E3 ag-1 | GalR3 antagonist | HIV Env fusion | V-ATPase pHluor | NR2E3 ag-2 | GalR3 conf | CNG parental
COc1ccc(CN2CCN(C(=O)c3ccc(S(=O)(=O)N4CCCCCC4)cc3)CC2)cc1 | -2 | 19 | 26* | -2 | 0 | . | 90* | -1
CN(C)CC1CCC/C(=C\c2ccc(OC(=O)/C=C/c3ccccc3)cc2)C1=O (stereo not given) | 2 | 19 | 0 | -27 | 10 | . | . | .
Cc1ccc(S(=O)(=O)NC(=O)COc2ccccc2)cc1 | 1 | 8 | . | 13 | 2 | 1 | 2 | 0
O=C(N/N=C/C=C/c1ccccc1)C(O)c1ccccc1 (stereo not given) | 4 | -29 | 1 | -37 | 2 | 1 | . | .
COc1ccc(Oc2nc(-c3ccccn3)nc3ccccc23)cc1 | 2 | -52 | -5 | -1 | 0 | -3 | . | .
CC(C)(C)c1ccc(C(=O)NN=C2CCCC2)cc1 | 2 | -7 | -8 | 4 | -3 | -4 | . | .
CC1(C)Cc2ccccc2-c2nc3ccccc3c(=O)n21 | 0 | -3 | . | . | -2 | 2 | 3 | 0
O=C(COC(=O)/C=C/c1cccc(Cl)c1)Nc1ccc2[nH]c(=O)[nH]c2c1 | -1 | -13 | 35* | . | -3 | 1 | 44* | 6.9*
C[C@H](CO)N1C[C@H](C)[C@H](CN(C)C(=O)Cc2ccccn2)Oc2ncc(-c3ccc(F)cc3)cc2C1=O | . | . | . | -7[16.7 µM] | . | . | . | .
COC(=O)COc1ccc(-c2ccccc2)cc1C=O | 0 | 0 | 17* | -21 | 1 | 8 | 4 | 1
CCOC(=O)c1ccc(NC(=O)c2nc[nH]c2C(=O)NC2CCN(C(=O)OC(C)(C)C)CC2)cc1 | 1 | 16 | 17* | 26 | 2 | 3 | 10 | 0
O=C(NC1CCCc2c1cnn2-c1ccccc1F)c1ccncc1 (stereo not given) | -1 | 42 | 32* | 48 | . | . | 75* | 0
C[C@@H]1CN([C@@H](C)CO)C(=O)Cc2cc(NS(C)(=O)=O)ccc2O[C@@H]1CN(C)Cc1ccc(C(F)(F)F)cc1 | . | . | . | -23[16.7 µM] | . | . | . | .
C[C@@H]1CN([C@@H](C)CO)C(=O)c2cc(NC(=O)Nc3ccccc3)ccc2O[C@@H]1CN(C)CC1CC1 | . | . | . | -5[16.7 µM] | . | . | . | .
Cc1cccc(N2CCN(S(=O)(=O)c3cc(-c4cc(C)no4)ccc3C)CC2C)c1 (stereo not given) | -8 | -60 | 52* | -47 | 3 | -2 | 88* | 0
